Measured values: ChEMBL document CHEMBL1122590, “Dibenz[b,e]oxepinalkanoic acids as nonsteroidal antiinflammatory agents. 4. Synthesis and evaluation of 4-(4,10-dihydro-10-oxothieno[3,2-c] [1]benzoxepin-8-yl)butanol and -butyric acid and related derivatives” (1984)

What was measured:
Rattus norvegicus [1] = experiment: Ability to inhibit gastric irritation in rat administered perorally; type: functional; conditions: Stomach, po
In short: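 Male Wistar rats, 150-175 g, groups of 10, fasted 48 h (water ad libitum), dosed orally (10 mL/kg) as aqueous Tween 80 suspension or emulphor/alcohol/water (1:1:8) for oils; controls got vehicle. Time response: sacrificed at 3, 5 and 7 h. Dose-response at peak time with four doses. Stomach and intestine lesions (erosion, ulcer, perforation) scored. ED50 is the dose irritating 50% of rats, by linear regression; otherwise % at stated dose.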

Mus musculus [2] = experiment: Ability to inhibit phenylquinone induced writhing in mouse administered perorally; conditions: po
Rattus norvegicus [3] = experiment: Ability to inhibit Carrageenan-induced paw edema in rat administered perorally; type: functional; conditions: po
In short: (§1)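 Male Wistar rats, 130-200 g, groups of 7-10, fasted overnight with water available. Oral dosing in 10 mL/kg of aqueous Tween 80 suspension (oils in emulphor/alcohol/water 1:1:8) at 1, 2 and/or 4 h before subplantar injection of 0.1 mL of 1% carrageenan into left hind paw. Paw volume by mercury displacement at 0 and 3 h; % edema inhibition vs vehicle; ED50 by linear regression from at least three doses.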

Rattus norvegicus [4] = experiment: Ability to inhibit gastric irritation in rat at dose 400 mg/Kg administered per orally; type: functional; conditions: Stomach, po
In short: (§2)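 Groups of 10 male Wistar rats, 150-175 g, fasted 48 h with water available, dosed orally (10 mL/kg vehicle as Tween 80 suspension or emulphor/alcohol/water). Time course: sacrifice at 3, 5 and 7 h. Stomachs and intestines examined; any erosion, ulcer or perforation scored ulcerogenic. Four doses at peak time; ED50 = dose giving irritation in 50% of animals, by linear regression.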

Mus musculus [5] = experiment: Ability to inhibit phenylquinone induced writhing in mouse administered per orally; conditions: po
Rattus norvegicus [6] = experiment: Ability to inhibit Carrageenan-induced paw edema in rat administered per orally; type: functional; conditions: for ED50: po; in short: as §1
Rattus norvegicus [7] = experiment: Ability to inhibit Carrageenan-induced paw edema in rat at a dose of 20 mg/kg administered per orally; type: functional; conditions: route oral; in short: as §1
Mus musculus [8] = experiment: Ability to inhibit phenylquinone induced writhing in mouse at dose 25 mg/Kg administered per orally; conditions: po
Rattus norvegicus [9] = experiment: Ability to inhibit Carrageenan-induced paw edema in rat at dose 20 mg/Kg administered per orally; type: functional; conditions: po; in short: as §1
Rattus norvegicus [10] = experiment: Ability to inhibit gastric irritation in rat administered per orally; type: functional; conditions: Stomach, po; in short: as §2
Mus musculus [11] = experiment: Ability to inhibit phenylquinone induced writhing, in mouse at dose 25 mg/Kg administered per orally; conditions: po

COc1ccc2c(c1)c(CC(=O)O)c(C)n2C(=O)c1ccc(Cl)cc1 [INDOMETHACIN]
ED50 (Rattus norvegicus [1]): 1.8 mg/kg | ED50 (Mus musculus [2]): 0.7 mg/kg | ED50 (Rattus norvegicus [3]): 4.4 mg/kg

O=C1c2cc(CCCCO)ccc2OCc2ccsc21
inhibition in vivo at 400 mg/kg (Rattus norvegicus [4]): 40% | ED50 (Mus musculus [5]): 7.4 mg/kg | ED50 (Rattus norvegicus [6]): 8.6 mg/kg

CC(C)OC(=O)CCCc1ccc2c(c1)C(=O)c1sccc1CO2
ED50 (Mus musculus [5]): 8.5 mg/kg | inhibition in vivo at 20 mg/kg (Rattus norvegicus [7]): 44%

O=C(O)CCCc1ccc2c(c1)C(=O)c1sccc1CO2
inhibition in vivo at 25 mg/kg (Mus musculus [8]): 94% | Inhibition (Rattus norvegicus [6]): 38%

CC(=O)OCCCCc1ccc2c(c1)C(=O)c1sccc1CO2
inhibition in vivo at 20 mg/kg (Rattus norvegicus [9]): 38% | ED50 (Mus musculus [5]): 5.8 mg/kg

O=C(O)Cc1ccc2c(c1)C(=O)c1sccc1CO2
ED50 (Rattus norvegicus [10]): 33.7 mg/kg | ED50 (Mus musculus [5]): 3.1 mg/kg | ED50 (Rattus norvegicus [6]): 3.4 mg/kg

CC(C)(CO)NC(=O)Cc1ccc2c(c1)C(=O)c1sccc1CO2
inhibition in vivo at 20 mg/kg (Rattus norvegicus [9]): 21% | inhibition in vivo at 25 mg/kg (Mus musculus [11]): 19%

CCC(=O)OCCc1ccc2c(c1)C(=O)c1sccc1CO2
inhibition in vivo at 20 mg/kg (Rattus norvegicus [9]): 35% | inhibition in vivo at 25 mg/kg (Mus musculus [11]): 22%

COC(=O)COC(=O)Cc1ccc2c(c1)C(=O)c1sccc1CO2
ED50 (Mus musculus [5]): 1.5 mg/kg | inhibition in vivo at 20 mg/kg (Rattus norvegicus [7]): 43%

CC1(C)COC(Cc2ccc3c(c2)C(=O)c2sccc2CO3)=N1
inhibition in vivo at 20 mg/kg (Rattus norvegicus [9]): 49% | ED50 (Mus musculus [5]): 7.2 mg/kg

CC(C)(C)OC(=O)CCCc1ccc2c(c1)C(=O)c1sccc1CO2
inhibition in vivo at 25 mg/kg (Mus musculus [11]): 93% | inhibition in vivo at 20 mg/kg (Rattus norvegicus [7]): 49%

CC(=O)OCCc1ccc2c(c1)C(=O)c1sccc1CO2
ED50 (Rattus norvegicus [10]): 175 mg/kg | inhibition in vivo at 25 mg/kg (Mus musculus [11]): 52% | ED50 (Rattus norvegicus [6]): 11.4 mg/kg

CCOC(=O)CCCc1ccc2c(c1)C(=O)c1sccc1CO2
ED50 (Mus musculus [5]): 8.2 mg/kg | inhibition in vivo at 20 mg/kg (Rattus norvegicus [7]): 40%

O=C1c2cc(CCCCOC(=O)C(F)(F)F)ccc2OCc2ccsc21
ED50 (Mus musculus [2]): 9.1 mg/kg | ED50 (Rattus norvegicus [3]): 16.5 mg/kg

COC(=O)CCCc1ccc2c(c1)C(=O)c1sccc1CO2
ED50 (Mus musculus [5]): 10.8 mg/kg

O=C1c2cc(CCO)ccc2OCc2ccsc21
inhibition in vivo at 20 mg/kg (Rattus norvegicus [9]): 62% | ED50 (Mus musculus [5]): 19.7 mg/kg
